Results from ChEMBL document CHEMBL3593210, “Pentamidine analogs as inhibitors of [(3)H]MK-801 and [(3)H]ifenprodil binding to rat brain NMDA receptors” (Bioorg Med Chem, 2015).

Columns and labels:
Glutamate NMDA receptor [1] = assay: Displacement of [3H]-MK-801 from rat cortical membranes NMDA receptor by beta counting analysis in absence of spermine
Outline: (§1)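 Membranes from rat frontoparietal cortex and hippocampus, prepared in 50 mM Tris acetate pH 7.0. 5 nM [3H]MK-801 was incubated with membranes (~1 mg wet tissue) for 3 h at 23 °C in 10 mM Tris acetate pH 7.0 with 10 µM glutamate and glycine, in triplicate, with or without 30 µM spermine. Compounds were tested at 3–4 concentrations. Nonspecific binding was set with 100 µM (S)-ketamine. Bound ligand was filtered and scintillation-counted. Spermine sensitivity = IC50 (with spermine)/IC50 (without).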

[2] = biological target: Glutamate NMDA receptor (Rattus norvegicus) (UniProt P35439+Q00959+Q00960+Q00961+Q62645+Q8VHN2+Q9R1M7); assay: Ratio of IC50 for displacement of [3H]-MK-801 from rat cortical membranes NMDA receptor in presence of 30 uM spermine to IC50 for displacement of [3H]-MK-801 from rat cortical membranes NMDA receptor in absence of 30 spermine; outline: as §1
Glutamate NMDA receptor [3] = assay: Displacement of [3H]-MK-801 from rat cortical membranes NMDA receptor by beta counting analysis in presence of 30 uM spermine; outline: as §1

Q: How did the IC50 (Glutamate NMDA receptor [1]) turn out when `N=C(N)c1ccc(OCCCCOc2ccc(C(=N)N)cc2)cc1` was run?
A: 17.7 µM

Q: With `N=C(N)NCCCCNC(=N)N` as the compound, how does the Ratio IC50 [2] read?
A: 33.6

Q: `N=C(N)c1ccc(-c2ccc(-c3ccc(C(=N)N)cc3)s2)cc1` was tested. Which Ratio IC50 [2] did it give?
A: 2.61

Q: And the IC50 (Glutamate NMDA receptor [1])?
A: 6.68 µM

Q: What about the IC50 (Glutamate NMDA receptor [3]) of the same compound?
A: 17.7 µM

Q: With `CC(C)NC(=N)c1ccc(NC(=O)c2ccc(C(=O)Nc3ccc(C(=N)NC(C)C)cc3)o2)cc1` as the compound, how does the Ratio IC50 [2] read?
A: 16.9

Q: What about the IC50 (Glutamate NMDA receptor [1]) of the same compound?
A: 10.6 µM

Q: And the IC50 (Glutamate NMDA receptor [3])?
A: 174 µM

Q: Which results are given for `c1cc(N2CCCN(c3ccc(C4=NCCCN4)cc3)CC2)ccc1C1=NCCCN1`?
A: Ratio IC50 [2]: 11.7; IC50 (Glutamate NMDA receptor [1]): 12.8 µM; IC50 (Glutamate NMDA receptor [3]): 143 µM

Q: `N=C(N)c1ccc(C(=O)NCCCCCCNC(=O)c2ccc(C(=N)N)cc2)cc1` was tested. Which Ratio IC50 [2] did it give?
A: 4.59

Q: What about the IC50 (Glutamate NMDA receptor [1]) of the same compound?
A: 266 µM

Q: And the IC50 (Glutamate NMDA receptor [3])?
A: 1210 µM

Q: For `CC/N=C(\N)c1ccc(-c2ccc(-c3ccc(/C(N)=N/CC)cc3)o2)cc1`, which Ratio IC50 [2] is on record?
A: 2.56

Q: And the IC50 (Glutamate NMDA receptor [1])?
A: 12.2 µM

Q: What about the IC50 (Glutamate NMDA receptor [3]) of the same compound?
A: 30.7 µM

Q: Which Ratio IC50 [2] does the source give for `N=C(NCCO)c1ccc(N2CCCN(c3ccc(/C(N)=N/CCO)cc3)CC2)cc1` here?
A: 35.7

Q: And the IC50 (Glutamate NMDA receptor [1])?
A: 9.44 µM

Q: And the IC50 (Glutamate NMDA receptor [3])?
A: 324 µM

Q: What does the source list for `c1cc(N2CCN(c3ccc(C4=NCCCN4)cc3)CC2)ccc1C1=NCCCN1`?
A: Ratio IC50 [2]: 13.6; IC50 (Glutamate NMDA receptor [1]): 23.8 µM; IC50 (Glutamate NMDA receptor [3]): 264 µM

Q: How did the Ratio IC50 [2] turn out when `N=C(N)c1ccc(NC(=O)c2cccc(C(=O)Nc3ccc(C(=N)N)cc3)c2)cc1` was run?
A: 0.97

Q: What about the IC50 (Glutamate NMDA receptor [1]) of the same compound?
A: 42.3 µM

Q: What about the IC50 (Glutamate NMDA receptor [3]) of the same compound?
A: 36.7 µM

Q: `N=C(NC1CC1)c1ccc(N2CCCN(c3ccc(C(=N)NC4CC4)cc3)CC2)cc1` was tested. Which Ratio IC50 [2] did it give?
A: 19.9

Q: What about the IC50 (Glutamate NMDA receptor [1]) of the same compound?
A: 11.2 µM

Q: And the IC50 (Glutamate NMDA receptor [3])?
A: 212 µM

Q: With `N=C(N)c1ccc(NCCCCCCCNc2ccc(C(=N)N)cc2)cc1` as the compound, how does the Ratio IC50 [2] read?
A: 5.37

Q: What about the IC50 (Glutamate NMDA receptor [1]) of the same compound?
A: 4.67 µM

Q: What about the IC50 (Glutamate NMDA receptor [3]) of the same compound?
A: 25.4 µM

Q: Which results are given for `N=C(N)c1ccc(NC(=O)CCCCCCCCCCC(=O)Nc2ccc(C(=N)N)cc2)cc1`?
A: Ratio IC50 [2]: 2.98; IC50 (Glutamate NMDA receptor [1]): 9.63 µM; IC50 (Glutamate NMDA receptor [3]): 27.7 µM

Q: Which Ratio IC50 [2] does the source give for `c1cc(N2CCCN(c3ccc(C4=NCCN4)cc3)CC2)ccc1C1=NCCN1` here?
A: 30.1

Q: And the IC50 (Glutamate NMDA receptor [1])?
A: 3.03 µM

Q: What about the IC50 (Glutamate NMDA receptor [3]) of the same compound?
A: 92.2 µM

Q: `N=C(N)c1ccc(C(=O)Nc2cccc(NC(=O)c3ccc(C(=N)N)cc3)n2)cc1` was tested. Which Ratio IC50 [2] did it give?
A: 1.85

Q: And the IC50 (Glutamate NMDA receptor [1])?
A: 125 µM

Q: And the IC50 (Glutamate NMDA receptor [3])?
A: 233 µM

Q: What does the source list for `CCCCNC(=N)c1ccc(N2CCCN(c3ccc(C(=N)NCCCC)cc3)CC2)cc1`?
A: Ratio IC50 [2]: 11.2; IC50 (Glutamate NMDA receptor [1]): 9.94 µM; IC50 (Glutamate NMDA receptor [3]): 103 µM

Q: Which results are given for `N=C(NC1CC1)c1ccc(N2CCN(c3ccc(C(=N)NC4CC4)cc3)CC2)cc1`?
A: Ratio IC50 [2]: 21.8; IC50 (Glutamate NMDA receptor [1]): 19.4 µM; IC50 (Glutamate NMDA receptor [3]): 466 µM

Q: Which Ratio IC50 [2] does the source give for `N=C(N)c1ccc(-c2ccc(-c3ccc(C(=N)N)cc3)o2)cc1` [FURAMIDINE] here?
A: 2.37

Q: And the IC50 (Glutamate NMDA receptor [1])?
A: 4.23 µM

Q: And the IC50 (Glutamate NMDA receptor [3])?
A: 7.48 µM

Q: With `N=C(N)c1ccc(C(=O)NCCCCNC(=O)c2ccc(C(=N)N)cc2)cc1` as the compound, how does the IC50 (Glutamate NMDA receptor [1]) read?
A: > 1000 µM

Q: What about the IC50 (Glutamate NMDA receptor [3]) of the same compound?
A: > 1000 µM

Q: Which Ratio IC50 [2] does the source give for `C/N=C(\N)c1ccc(-c2ccc(-c3ccc(/C(N)=N/C)cc3)o2)cc1` here?
A: 3.47

Q: And the IC50 (Glutamate NMDA receptor [1])?
A: 6.97 µM

Q: What about the IC50 (Glutamate NMDA receptor [3]) of the same compound?
A: 24 µM

Q: How did the IC50 (Glutamate NMDA receptor [1]) turn out when `N=C(N)c1ccc(C(=O)NCCCNC(=O)c2ccc(C(=N)N)cc2)cc1` was run?
A: > 1000 µM

Q: What about the IC50 (Glutamate NMDA receptor [3]) of the same compound?
A: > 1000 µM

Q: Which Ratio IC50 [2] does the source give for `N=C(N)c1ccc(-c2ccc(-c3ccc(C(=N)N)s3)s2)s1` here?
A: 1.5

Q: And the IC50 (Glutamate NMDA receptor [1])?
A: 5.34 µM

Q: What about the IC50 (Glutamate NMDA receptor [3]) of the same compound?
A: 6.76 µM

Q: What does the source list for `N=C(N)c1ccc(NC(=O)CCCCC(=O)Nc2ccc(C(=N)N)cc2)cc1`?
A: Ratio IC50 [2]: 3.46; IC50 (Glutamate NMDA receptor [1]): 165 µM; IC50 (Glutamate NMDA receptor [3]): 437 µM

Q: What does the source list for `N=C(N)c1ccc(NC(=O)CCCCCCCCC(=O)Nc2ccc(C(=N)N)cc2)cc1`?
A: Ratio IC50 [2]: 4.07; IC50 (Glutamate NMDA receptor [1]): 15.7 µM; IC50 (Glutamate NMDA receptor [3]): 62.6 µM

Q: For `N=C(N)c1ccc(-c2ccc(-c3nc4ccc(C(=N)N)cc4[nH]3)s2)cc1`, which Ratio IC50 [2] is on record?
A: 4.14

Q: And the IC50 (Glutamate NMDA receptor [1])?
A: 3.21 µM

Q: And the IC50 (Glutamate NMDA receptor [3])?
A: 13.4 µM

Q: What does the source list for `CC(C)/N=C(/N)c1ccc(N2CCN(c3ccc(/C(N)=N\C(C)C)cc3)CC2)cc1`?
A: Ratio IC50 [2]: 32.9; IC50 (Glutamate NMDA receptor [1]): 21.4 µM; IC50 (Glutamate NMDA receptor [3]): 544 µM

Q: What does the source list for `N=C(N)c1ccc(NC(=O)CCCCCC(=O)Nc2ccc(C(=N)N)cc2)cc1`?
A: IC50 (Glutamate NMDA receptor [1]): > 1000 µM; IC50 (Glutamate NMDA receptor [3]): > 1000 µM

Q: `N=C(N)c1ccc(OCCCOc2ccc(C(=N)N)cc2)cc1` [PROPAMIDINE] was tested. Which IC50 (Glutamate NMDA receptor [1]) did it give?
A: 5.54 µM

Q: `N=C(N)c1ccc(C(=O)NCCCCCNC(=O)c2ccc(C(=N)N)cc2)cc1` was tested. Which IC50 (Glutamate NMDA receptor [1]) did it give?
A: 688 µM

Q: What about the IC50 (Glutamate NMDA receptor [3]) of the same compound?
A: > 1000 µM
